Source: PubChem (several laboratories)
H9c2 TAG inh: triacylglycerol accumulation inhibition; inhibition, % at 12.5 µM; H9c2 cells, Nile Red lipid (TAG) fluorescence; cells loaded with 200 µM oleic acid; 0.66% of 230,000 active;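 active = pattern-corrected inhibition of lipid staining of at least 50% with the nuclear-stain viability signal not falling by more than 50%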;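 also: 0% = DMSO wells and 100% = triacsin C control wells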
SMARCA2 activ: SMARCA2 function activation, primary screen | MG213 cells, MMTV-luciferase reporter, dexamethasone, overnight | activation, % at 9.1 µM | 1% of 370,000 active | AID 652017; in the data active = activation above about 7.8%;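 also: 0% = vehicle wells and 100% = reference activator wells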
Efflux pump inh: blocks antifungal efflux pumps in multiplex yeast assay. S. cerevisiae Candida pump triplex, Nile Red efflux. inhibition, % at 10 µM. 0.44% of 330,000 active. AID 485275;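 active = plate passing quality check with inhibition over a set limit, or well fluorescence over plate mean plus 4 SD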;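 also: Nile Red retained in pooled yeast measured as flow cytometry median fluorescence; 0% = buffer negative control and 100% = Enniatin B positive control; higher means more Nile Red kept so more efflux inhibition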
Tb MetRS inh: blocks T. brucei methionyl-tRNA synthetase activity; purified T. brucei MetRS, ATP depletion, Kinase-Glo luminescence; inhibition, % at 11.9 µM; 0.4% of 360,000 active; AID 624268;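 active = inhibition above a per-plate cutoff of the control wells' mean inhibition plus 3 SD, cut at about 5.5% in these data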;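 also: 0% = DMSO wells median and 100% = median of wells with control inhibitor compound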
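Material – parasite MetRS enzyme · Medium – HEPES-MgCl2-KCl buffer plus DTT, spermine, BSA, pyrophosphatase · Reagent – ATP, methionine and E. coli bulk tRNA substrates · Times – 15 min enzyme-compound preincubation, 2 h reaction, 10 min detection, 25 °C · Measured by – luminescence of leftover ATP · Evaluation – percent inhibition relative to median high and low control wells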
AHR activator: human AHR activation; P35869; AHR-responsive luciferase reporter cells, luminescence; 2.5% of 320,000 active; activation, % at 5 µM; in the data active = activation above about 47%;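 also: 0% = vehicle wells and 100% = reference agonist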
Target sequence (P35869 whole entry, looked up): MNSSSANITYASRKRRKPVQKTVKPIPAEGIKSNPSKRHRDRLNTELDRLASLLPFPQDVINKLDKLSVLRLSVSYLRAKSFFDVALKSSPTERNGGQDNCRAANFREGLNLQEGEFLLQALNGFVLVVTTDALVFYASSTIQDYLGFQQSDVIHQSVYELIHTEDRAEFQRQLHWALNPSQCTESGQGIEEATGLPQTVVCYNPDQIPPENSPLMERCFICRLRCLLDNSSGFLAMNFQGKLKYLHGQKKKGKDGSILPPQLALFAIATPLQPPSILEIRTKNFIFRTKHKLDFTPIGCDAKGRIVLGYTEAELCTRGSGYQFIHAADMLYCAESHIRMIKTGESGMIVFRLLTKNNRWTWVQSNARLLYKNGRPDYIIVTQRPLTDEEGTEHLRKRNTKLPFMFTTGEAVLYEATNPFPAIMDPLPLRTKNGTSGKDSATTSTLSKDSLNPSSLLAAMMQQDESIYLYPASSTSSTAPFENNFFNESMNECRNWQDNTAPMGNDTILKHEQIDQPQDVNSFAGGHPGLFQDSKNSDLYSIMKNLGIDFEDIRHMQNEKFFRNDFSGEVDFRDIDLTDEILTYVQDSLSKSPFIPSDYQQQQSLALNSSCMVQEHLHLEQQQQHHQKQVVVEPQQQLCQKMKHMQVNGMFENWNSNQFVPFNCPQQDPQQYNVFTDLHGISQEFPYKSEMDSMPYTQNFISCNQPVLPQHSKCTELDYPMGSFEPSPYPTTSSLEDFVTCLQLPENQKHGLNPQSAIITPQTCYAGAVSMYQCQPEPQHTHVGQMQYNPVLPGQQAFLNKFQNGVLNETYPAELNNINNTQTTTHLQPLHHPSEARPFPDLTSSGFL
Cmpd fluor yeast: counter-screen for efflux pump inhibitors: compound fluorescence; shares compounds with Efflux pump inh; S. cerevisiae AD/pABC3, flow cytometry; fluorescence ratio to DMSO, % at 10 µM; 4% of 1,700 active;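 active = fluorescence ratio to DMSO above its plate's cutoff, the plate mean ratio plus 5 SD, cut at about 210% in these data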;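 also: unstained yeast with no Nile Red so the signal is compound autofluorescence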
Mdr1 pump inh: blocks the Candida albicans Mdr1 efflux pump in yeast; shares compounds with Efflux pump inh; S. cerevisiae AD/CaMDR1, Nile Red efflux, flow cytometry; inhibition, % at 10 µM; 1% of 1,700 active; in the data active = inhibition above about 26%;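 also: 0% = DMSO vehicle and 100% = reference inhibitor; higher means more Nile Red retained so more efflux inhibition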
Cdr2 pump inh: blocks the Candida albicans Cdr2 efflux pump in yeast; shares compounds with Efflux pump inh; S. cerevisiae AD/CaCDR2, Nile Red retention, flow cytometry; Nile Red retention ratio vs DMSO, % at 10 µM; 4% of 1,700 active; in the data active = Nile Red retention ratio vs DMSO above about 190%;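 also: higher ratio means more blocking of Cdr2 efflux of the dye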
CaCdr1 efflux inh: blocks the Candida albicans Cdr1 efflux pump in yeast; shares compounds with Efflux pump inh; S. cerevisiae AD/CaCDR1, Nile Red efflux, flow cytometry; inhibition, % at 10 µM; 1% of 1,700 active; AID 588522;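 active = inhibition above the screen-wide mean plus twice its standard deviation, cut at about 32% in these data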
* hit, by the source's call; nt = no result shown; + = active, no number. Hits are enriched below; roughly 4.1% of the tested compounds scored in any of these assays.

SMILES	H9c2 TAG inh	SMARCA2 activ	Efflux pump inh	Tb MetRS inh	AHR activator	Cmpd fluor yeast	Mdr1 pump inh	Cdr2 pump inh	CaCdr1 efflux inh
CCn1cc(/C=C/c2cc[n+](C)cc2)c2ccccc21	nt	-4.4	5.0*	-0.8	1.8	725.7*	3.0	112.0	3.5
C[C@H]1O[C@@H](O[C@H]2CC[C@@]3(C)C(CC[C@]4(C)C3C=CC3=C5CC(C)(C)CC[C@]5(CO)[C@H](O)C[C@]34C)[C@]2(C)CO)[C@H](O)[C@@H](O[C@@H]2O[C@H](CO)[C@@H](O)[C@H](O)[C@H]2O)[C@H]1O (stereo partly specified)	13.6	0.1	1.7*	0.0	1.5	109.5	0.0	112.2	-0.1
O=C(CSc1nnc(-c2ccccc2)n1-c1ccccc1)NN=Cc1ccc(-c2ccccc2)cc1	nt	-5.7	nt	nt	nt	nt	nt	nt	nt
COc1cc(C(=O)N/N=C2\CCS(=O)(=O)c3ccc(F)cc32)cc(OC)c1OC	nt	-2.2	-0.1	-1.8	5.6	nt	nt	nt	nt
COCCCN1CCC2(CCC(c3ccccc3)CC2)C1=O (stereo unspecified)	nt	-1.1	nt	nt	nt	nt	nt	nt	nt
COc1cccc(NC(=O)c2cc3c(=O)n4ccccc4nc3n(CC(C)C)c2=N)c1	16.9	2.8	1.6*	-0.1	5.4	98.6	-0.3	95.1	0.1
COC(=O)c1ccc(CSc2nnc3c(n2)[nH]c2ccccc23)cc1	-1.5	-2.3	0.5*	0.3	1.8	124.0	0.5	148.0	0.5
COc1ccc(CCN2CC(=O)N3CCc4ccc(N5CCOCC5)cc4C3CC2=O)cc1OC (stereo unspecified)	nt	-3.7	nt	nt	nt	nt	nt	nt	nt
CN(Cc1ccccc1)C(=O)COC(=O)CNS(=O)(=O)c1ccc2ccccc2c1	3.6	-1.3	74.9*	-0.6	1.3	97.0	-0.4	101.5	-0.3
Brc1ccc(-c2csc(NC3=NCCCCC3)n2)cc1	-8.4	0.2	7.6*	0.0	34.5	112.7	0.6	107.2	0.3
C=C(C)CSc1nnc(-c2cc(-c3ccccc3)n[nH]2)n1N	nt	-4.4	nt	nt	nt	nt	nt	nt	nt
Cc1ccc(Cn2nnc3c(=O)[nH]c(C4CCN(S(=O)(=O)c5ccccc5F)CC4)nc32)cc1	nt	-3.0	0.0	0.0	-1.1	104.5	-0.2	106.3	0.0
Cc1ccc(NC(=O)COC(=O)c2cc(Cl)ccc2Cl)c(Br)c1	-2.4	-4.3	1.3*	-0.8	5.9	96.6	-0.4	87.3	-0.1
COCCCNC(=O)c1c(N)n(/N=C/c2ccccn2)c2nc3ccccc3nc12	32.7	-2.6	nt	-0.8	nt	nt	nt	nt	nt
COc1ccc(/C=C2\SC(=S)N(CCCC(=O)NNC(=O)c3ccccc3O)C2=O)cc1	-18.2	-5.0	0.0	0.2	-2.3	nt	nt	nt	nt
O=C(/C=C/c1ccc(Br)cc1)c1ccc(NC(=O)c2ccco2)cc1	nt	-0.1	5.8*	-0.3	47.8*	106.7	0.2	107.8	0.1
O=C(COC(=O)[C@H](Cc1ccccc1)NC(=O)c1cccs1)NC1CCCCC1	nt	-3.2	17.7*	0.4	4.5	104.5	0.1	109.4	-0.1
C=CCc1cc(C)ccc1OCCn1ccnc1	-0.4	-0.1	0.1	-2.0	23.2	nt	nt	nt	nt
Cc1cc(N/N=C/c2ccccc2[N+](=O)[O-])nc(-n2nc(C)cc2C)n1	78.8	1.1	0.8*	-0.4	15.6	96.6	-0.8	92.0	0.0
CCOC(=O)c1csc(NC(=O)C2CCCN(S(=O)(=O)c3ccc(C)cc3)C2)n1 (stereo unspecified)	nt	-6.5	nt	nt	nt	nt	nt	nt	nt
O=C(NN1C(=O)C2C3c4ccccc4C(c4ccccc43)C2C1=O)c1ccc(Cl)cc1 (stereo unspecified)	nt	-0.7	8.9*	0.1	0.3	103.0	-0.1	97.7	0.0
COc1ccc(C(=O)NC23CC4CC(CC(C4)C2)C3)cc1	nt	0.6	0.1	0.7	-0.8	nt	nt	nt	nt
Cc1cc(=O)[nH]c(NN=Cc2c(Cl)cccc2Cl)n1	5.0	-0.4	nt	-0.3	nt	nt	nt	nt	nt
O=C(CCc1c[nH]c2ccccc12)Nc1ccc(Nc2cccnc2)cc1	nt	-4.3	nt	nt	nt	nt	nt	nt	nt
COc1cc(/C=C2\N=C(c3ccccc3)OC2=O)ccc1OCc1c(C)no[n+]1[O-]	nt	-2.8	10.2*	-1.6	3.1	105.7	0.5	135.6	0.3
SMILES	H9c2 TAG inh	SMARCA2 activ	Efflux pump inh	Tb MetRS inh	AHR activator	Cmpd fluor yeast	Mdr1 pump inh	Cdr2 pump inh	CaCdr1 efflux inh
Fc1ccccc1Cn1ccc2ccc(-c3ccc4ccn(Cc5ccccc5)c4c3)cc21	nt	-0.8	nt	nt	nt	nt	nt	nt	nt
CCN1C(=O)CC(c2ccccc2)N(C2CCCC2)c2nc(Nc3ccc(C(=O)NC4CCN(C)CC4)cc3OC)ncc21 (stereo unspecified)	36.5	nt	0.3	-0.1	-2.5	nt	nt	nt	nt
Oc1ccc(Br)cc1C=Nc1ccc2c3c(cccc13)CC2	nt	-3.5	3.1*	-0.2	43.6	102.2	-0.1	116.5	0.1
O=C(CCl)N(Cc1ccccc1)c1ccccc1	34.3	-8.5	-0.1	-0.6	-1.2	nt	nt	nt	nt
CN(C)CCN(C(=O)c1ccc(S(=O)(=O)N2CCc3ccccc32)cc1)c1nc2ccc(F)cc2s1	14.6	2.5	0.4*	-0.6	17.8	109.9	0.2	107.8	-0.1
COc1ccc([C@H]2CC(=O)C=C(c3ccnc4ccc(Cl)cc34)C2)cc1	-22.9	-2.2	66.5*	-0.1	-1.8	104.7	0.0	101.7	0.1
CCCCCN1CCCCC(NC(=O)c2ccc(F)cc2)C1=O (stereo unspecified)	nt	-1.4	nt	nt	nt	nt	nt	nt	nt
CCCCS(=O)(=O)N1C2=NC(C(=O)OCC)=C(C(=O)OCC)C3N(Cc4ccc(Br)cc4)c4ccccc4[C@]23C[C@H]1C(=O)OC (stereo partly specified)	nt	-1.9	nt	nt	nt	nt	nt	nt	nt
COc1ccc(-n2c(C)c(C)c3c(NCCO)ncnc32)cc1	nt	nt	-0.2	-0.2	nt	nt	nt	nt	nt
N#C/C(=C\c1ccccn1)c1nc2ccccc2s1	-1.8	2.6	1.6*	-0.3	11.2	159.6	0.2	247.2*	0.6
CCOc1ccc(/C=c2\sc3nc(-c4ccco4)nn3c2=O)cc1OCC	-5.0	-0.8	0.2	-1.0	-1.1	115.5	0.1	102.9	0.2
COc1cccc(-c2nnc(SCc3cc(C)ccc3C)n2Cc2ccco2)c1	nt	-6.9	nt	nt	nt	nt	nt	nt	nt
COC(=O)[C@]1(CC(C)C)N[C@H](c2ccc(-c3ccccc3)cc2)[C@@H]2C(=O)N(C)C(=O)[C@@H]21	44.7	1.4	0.0	-0.4	2.5	nt	nt	nt	nt
COC(=O)C1CN(Cc2ccc(OC)cc2)CCS(=O)(=O)N1Cc1ccccc1 (stereo unspecified)	nt	-1.6	nt	nt	nt	nt	nt	nt	nt
COC(=O)[C@H](C(C)C)N1Cc2nnn(CC3CCCCC3)c2-c2ccccc2S1(=O)=O	nt	-1.4	nt	nt	nt	nt	nt	nt	nt
CN1C(=O)S/C(=C\c2ccc(-n3cncn3)cc2)C1=O	nt	-0.5	-0.1	-1.7	-0.6	nt	nt	nt	nt
